From article PMC3793015 (Journal of agricultural and food chemistry, 2013)

Assays:
HT-29 cells = experiment: Cellular uptake and metabolism of α-MG; assay type: in vitro ADME, human
Outline: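 HT-29 monolayers, 2 days post-confluence, given 8.5 μM compound in Tween 40 micelles in medium for 24 h. Activated cultures had 800 ng/mL LPS for 4 h, then a PBS wash, before compound. Spent medium and cells were collected separately, extracted and analysed by RP-HPLC, including glucuronide/sulfate conjugates. Xanthones were identified by retention time and UV spectrum and quantified against five-point mangostin standard curves. Results are given as % of initial compound; mean ± SD, n ≥ 5.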

[1] = tested on: IL-8 secretion by enterocyte-like Caco-2 cells; experiment: IL-8 secretion into basolateral medium; assay type: cell-based, human
Outline: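 Caco-2 monolayers were differentiated 21–25 days post-confluence on Transwell inserts. Compound in Tween 40 micelles went into the apical compartment, and IL-1β was added basolaterally. IL-8 in basolateral medium was measured by ELISA, with and without IL-1β.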

[2] = tested on: LPS-induced production of NO in RAW 264.7 cells; experiment: LPS-induced production of NO; assay type: cell-based, murine; settings: RAW 264.7, data not shown
Outline: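 RAW 264.7 cells, 2 days post-confluence, were pretreated 2 h with compound (DMSO stock into 10% FBS medium). They were then stimulated 16 h with 5 ng/mL E. coli O111:B4 LPS. NO production was estimated as medium nitrite by the Griess reaction.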

[3] = tested on: IL-8 secretion by colonic HT-29 cells; experiment: IL-8 secretion; assay type: cell-based, human
Outline: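 HT-29 monolayers, 2 days post-confluence, were pretreated with compound delivered in Tween 40 micelles. Activation used LPS from E. coli O111:B4. IL-8 secreted into the medium was quantified by ELISA, in both activated and nonactivated cultures.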

Caco-2 cells = experiment: Cellular uptake, metabolism and transport of α-MG on Transwell inserts; assay type: in vitro ADME, human
Outline: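 Caco-2 cells were differentiated 21–25 days post-confluence on Transwell inserts. Compound (12 μM) in Tween 40 micelles was added apically for 24 h. Activated cultures had 5 ng/mL IL-1β for 4 h, then a PBS wash. Apical medium, basolateral medium and cell monolayer were collected separately and analysed by RP-HPLC for free and conjugated xanthones. Amounts are % of initial compound; mean ± SD, n ≥ 5.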

MDM cells = experiment: Cellular uptake and metabolism of α-MG; assay type: in vitro ADME, human; settings: 24 h
Outline: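 Monocytes came from buffy-coat mononuclear cells, isolated on Ficoll and by clumping, then differentiated 6 days with 50 ng/mL M-CSF (97% CD14/CD11b-positive). Compound (3.3 μM) was delivered in 100% FBS, diluted to 10% FBS in RPMI 1640, for 24 h. Activated cultures first had 100 ng/mL LPS for 4 h, then a PBS wash. Medium and cells were analysed separately by RP-HPLC, including conjugates; mean ± SD, n ≥ 5.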

RAW 264.7 = experiment: Cytotoxicity of α-MG; assay type: cell-based, murine; settings: read-out: IC50 (cytotoxicity); RAW 264.7, 24 h, 10% FBS delivery
Outline: (§1)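 Cytotoxicity was judged by phase-contrast morphology and MTT reduction to formazan after exposure to increasing compound concentrations. Exposure was 24 h for RAW 264.7, MDM, HepG2 and HT-29, 8 h for PMA-differentiated THP-1, and 4 h for differentiated Caco-2. Delivery was DMSO into 10% FBS medium for RAW 264.7, THP-1 and HepG2; FBS-complexed compound at 10% FBS in RPMI 1640 for MDM; Tween 40 micelles for Caco-2 and HT-29.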

[4] = Stability of α-MG during incubation in cell-free culture media; assay type: physicochemical; settings: for calculated rate of α-MG loss per hour: DMSO, 24 h incubation; for recovery of α-MG after 24 h incubation: Tween 40 micelles
Outline: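 Compound was incubated cell-free for 24 h at 37 °C in RPMI, MEM, DMEM or McCoy's 5A, sampled at 0, 4, 8 and 24 h, extracted and analysed by RP-HPLC. Vehicles tested were: DMSO into medium without FBS or with 10% FBS (final DMSO <0.03%); Tween 40 micelles (final <0.02%) in DMEM or McCoy's; compound preincubated 48 h in 100% FBS, diluted 1:10 in RPMI 1640. Mean ± SD, n = 3 dishes.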

HepG2 cells = experiment: Cellular uptake and metabolism of α-MG; assay type: in vitro ADME, human
Outline: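 HepG2 monolayers, 2 days post-confluence, received 9.0 μM compound as a DMSO stock added to 10% FBS medium for 24 h. Activated cultures had 10 ng/mL TNF-α for 4 h and a PBS wash first. Medium and cells were collected separately, extracted and analysed by RP-HPLC for free and glucuronidated/sulfated xanthones. Quantification used retention time, UV spectrum and five-point standard curves, as % of initial amount; mean ± SD, n ≥ 5.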

Caco-2 = experiment: Cytotoxicity of α-MG; assay type: cell-based, human; settings: read-out: IC50 (cytotoxicity); Caco-2, 4 h, Tween 40 delivery
Outline: as §1

HepG2 = experiment: Cytotoxicity of α-MG; assay type: cell-based, human; settings: read-out: IC50 (cytotoxicity); HepG2, 24 h, 10% FBS delivery
Outline: as §1

[5] = 24 h after addition of α-MG, control cultures, nd: not detected
[6] = Caco-2 Transwell, 12 μM apical, 24 h

SMILES: COc1c(O)cc2oc3cc(O)c(CC=C(C)C)c(O)c3c(=O)c2c1CC=C(C)C [α-MG, α-mangostin]
- xanthone in media, HT-29 (HT-29 cells; 0 h, amount of α-MG at start): 16517 ± 373
- intracellular profile table, α-MG at 0 h, HT-29 (HT-29 cells; 0 h, control cultures): 16517 ± 373
- intracellular xanthone, HT-29 (HT-29 cells; [5]): 807 ± 178
- ratio of free to conjugated xanthones in medium, activated vs control (HT-29 cells; HT-29, 800 ng/mL LPS 4 h before α-MG, 24 h, p < 0.05): increased
- free xanthones in medium, of initial α-MG (HT-29 cells; HT-29, 8.5 μM, 24 h, control): 7 ± 2%
- nonconjugated xanthones in cells (HT-29 cells; HT-29, 8.5 μM, 24 h, control): only traces
- phase II conjugates in cells, of α-MG added (HT-29 cells; HT-29, 8.5 μM, 24 h, control): 5 ± 1%
- phase II conjugates in medium, of α-MG added (HT-29 cells; HT-29, 8.5 μM, 24 h, control): 42 ± 3%
- recovery of α-MG (HT-29 cells; HT-29, 24 h incubation): 54 ± 4%
- inhibition of IL-8 chemokine secretion ([1]; activated Caco-2, 15 μM pretreatment 4 h, IL-1β 5 ng/mL 16 h): 30–40%
- effect on secretion of IL-8 ([1]; nonactivated Caco-2 cultures): not altered
- inhibition of LPS-induced production of NO ([2]; 1 μM): 50%
- inhibition of LPS-induced production of NO ([2]; 3 μM): 61%
- inhibition of LPS-induced production of NO ([2]; 10 μM): 78%
- inhibition of IL-8 chemokine secretion ([3]; activated HT-29, 10 μM pretreatment 1 h, LPS 100 ng/mL 16 h): 30–40%
- effect on basal secretion of IL-8 ([3]; nonactivated HT-29 cultures): more than doubled
- xanthone in media, Caco-2 (Caco-2 cells; 0 h, amount of α-MG at start): 20741 ± 261 pmol/dish
- intracellular profile table, α-MG at 0 h, Caco-2 (Caco-2 cells; 0 h, control cultures): 20741 ± 261 pmol/dish
- intracellular xanthone, Caco-2 (Caco-2 cells; [5]): 3000 ± 551 pmol/dish
- ratio of free to conjugated xanthones in apical medium, activated vs control (Caco-2 cells; Caco-2, 5 ng/mL IL-1β, 24 h, p < 0.05): increased
- recovery of xanthones, of α-MG added (Caco-2 cells; Caco-2, 24 h): approximately 65%
- amount of xanthones and ratio of conjugated to free xanthones transported into basolateral compartment (Caco-2 cells; Caco-2, treatment with IL-1β vs control, p < 0.05): increased
- conjugated xanthones in basolateral medium (Caco-2 cells; [6]): 1.7 ± 0.3%
- conjugated xanthones in cells (Caco-2 cells; [6]): 10 ± 3%
- conjugates in apical medium (Caco-2 cells; [6]): 11 ± 2%
- free xanthones in apical medium (Caco-2 cells; [6]): 35 ± 1%
- free xanthones in basolateral medium (Caco-2 cells; [6]): 0.8 ± 0.1%
- free xanthones in cells (Caco-2 cells; [6]): 6 ± 0.6%
- xanthones in apical medium (total), of initial α-mangostin (Caco-2 cells; [6]): 47 ± 3%
- xanthones in basolateral medium (total), of initial α-mangostin (Caco-2 cells; [6]): 3 ± 0.3%
- xanthones in cells (total), of initial α-mangostin (Caco-2 cells; [6]): 16 ± 3%
- intracellular ratio of free to conjugated xanthones, activated vs control (Caco-2 cells; Caco-2 cells, 5 ng/mL IL-1β 4 h before α-MG, 24 h, p < 0.05): increased
- free xanthones in spent medium, of initial α-MG (MDM cells; 3.3 μM, control): 57 ± 4%
- free α-MG in cells, of total (MDM cells; 3.3 μM, control): 22 ± 5%
- glucuronidated/sulfated conjugates of α-MG in cells, of total (MDM cells; 3.3 μM, control): 20 ± 10%
- recovery of α-MG equivalents added (MDM cells): 99 ± 12%
- IC50 (RAW 264.7): 23 µM
- calculated rate of α-MG loss per hour ([4]; DMEM lacking FBS, cell free): 3.2%
- recovery of α-MG after 24 h incubation ([4]; DMEM without FBS, cell free): 110 ± 3
- stability of α-MG during 24 h incubation ([4]; DMSO stock added to media (RPMI 1640, MEM, DMEM) with 10% (v/v) FBS, cell free): 101 ± 6%
- calculated rate of α-MG loss per hour ([4]; MEM lacking FBS, cell free): 4.0%
- calculated rate of α-MG loss per hour ([4]; McCoy's 5A lacking FBS, cell free): 2.3%
- recovery of α-MG after 24 h incubation ([4]; McCoy's medium without FBS, cell free): 108 ± 4
- calculated rate of α-MG loss per hour ([4]; RPMI lacking FBS, cell free): 2.7%
- stability of α-MG after 24 h ([4]; added to 100% FBS diluted 1:10 (v:v) into RPMI 1640, cell free): 95 ± 8%
- xanthone in media, HepG2 (HepG2 cells; 0 h, amount of α-MG at start): 17834 ± 115 pmol/dish
- intracellular profile table, α-MG at 0 h, HepG2 (HepG2 cells; 0 h, control cultures): 17834 ± 115 pmol/dish
- intracellular xanthone, HepG2 (HepG2 cells; [5]): 9344 ± 298 pmol/dish
- intracellular ratio of free to conjugated xanthones, activated vs control (HepG2 cells; HepG2, 10 ng/mL TNF-α 4 h before α-MG, 24 h, p < 0.05): increased
- free xanthones in spent medium, of initial α-MG (HepG2 cells; HepG2, 9.0 μM, 24 h, control): 36 ± 2%
- free α-MG in cells, of total (HepG2 cells; HepG2, 9.0 μM, 24 h, control): 27 ± 3%
- glucuronidated/sulfated conjugates of α-MG in cells, of total (HepG2 cells; HepG2, 9.0 μM, 24 h, control): 29 ± 3%
- recovery of α-MG equivalents added (HepG2 cells; HepG2, 24 h): 91 ± 4%
- IC50 (Caco-2): > 80 µM
- IC50 (HepG2): 25 µM
